Published values from different studies.
Compare with care: the assays were run in different laboratories.
Target: Mitogen-activated protein kinase 12 (MAPK12, Homo sapiens, UniProt P53778)
Residues used in one study (P53778 1-367): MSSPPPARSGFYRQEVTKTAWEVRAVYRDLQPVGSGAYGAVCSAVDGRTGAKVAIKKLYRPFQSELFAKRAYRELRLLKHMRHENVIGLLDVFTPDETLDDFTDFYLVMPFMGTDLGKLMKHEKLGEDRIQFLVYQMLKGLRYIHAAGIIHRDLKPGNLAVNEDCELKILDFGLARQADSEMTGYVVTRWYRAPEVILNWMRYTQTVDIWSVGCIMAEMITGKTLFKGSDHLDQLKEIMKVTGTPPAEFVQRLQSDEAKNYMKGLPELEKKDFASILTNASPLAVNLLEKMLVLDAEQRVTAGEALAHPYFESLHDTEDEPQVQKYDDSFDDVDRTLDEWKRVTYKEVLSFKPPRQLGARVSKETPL

Compound | observed | action | technique | tested at | endpoint | result
FC(F)c1nc2ccccc2n1-c1nc(N2CCOCC2)nc(N2CCOCC2)n1 | enzyme activity | inhibitor |  | 10 µM | remaining activity | 92%
Cc1ccc(Nc2nccc(N(C)c3ccc4c(C)n(C)nc4c3)n2)cc1S(N)(=O)=O | enzyme activity | inhibitor |  | 0.3 µM | inhibition | -5%
CC(C)(O)[C@H]1CC[C@H](Nc2ccc3ncc(-c4cccc(C(F)(F)F)c4)n3n2)CC1 | enzyme activity | inhibitor |  | 1 µM | remaining activity | 93.8%
O=C(Nc1cccnn1)N1CCC(=Cc2cccc(Oc3ccc(C(F)(F)F)cn3)c2)CC1 | cell-free assay |  | competition with immobilised ligand | 1 µM | remaining binding | 100%
CC(C)(C)C(=O)c1sc(NC2CCCCC2)nc1N | enzyme activity | inhibitor |  | 10 µM | remaining activity | 89%
Cc1c(NC(=O)c2cc(C(N)=O)nc3cc(F)ccc23)c(C(F)(F)F)nn1Cc1ccc(C(C)(C)C)cc1 | cell-free assay |  | competition with immobilised ligand | 1 µM | remaining binding | 56%
Cn1c(=O)n(-c2ccc(C(C)(C)C#N)cc2)c2c3cc(-c4cnc5ccccc5c4)ccc3ncc21 | enzyme activity | inhibitor |  | 10 µM | remaining activity | 101%
Nc1nc(Nc2ccccc2)sc1C(=O)c1c(F)cccc1F | enzyme activity | inhibitor |  | 10 µM | remaining activity | 77%
CN1CC(Oc2cnc(C#N)cc2-c2ccn3nc(NC(=O)C4CC4)cc3c2)C1 | enzyme activity | inhibitor |  | 1 µM | inhibition | -1%
O=C(Nc1cnn(-c2csc(C(=O)NC3COC3)c2)c1)Nc1c(F)cccc1Cl | enzyme activity | inhibitor |  | 5 µM | remaining activity | 98.3%
COc1cc(Nc2cnc(C#N)c(O[C@H](C)CN(C)C)n2)ncc1-c1cnn(C)c1 | enzyme activity | inhibitor | radiometric | 10 µM | remaining activity | 109%
N#CC1(c2ccccn2)CCN(Cc2cc(C(=O)N3CCCC3)c(=O)n3ccccc23)CC1 | cell-free assay |  | competition with immobilised ligand | 1 µM | remaining binding | 100%
O=C1NC(=O)c2cc(Nc3ccc(F)cc3)c(Nc3ccc(F)cc3)cc21 | cell-free assay |  |  | 0.5 µM | remaining signal | 93.6%
CCC(=O)N[C@H]1CC[C@@H](C(=O)N(C)c2ccc(-c3nc4ccccc4o3)cc2)C1 | cell-free assay |  | competition with immobilised ligand | 1 µM | remaining binding | 67%
CCN(CC)CCNC(=O)c1c(C)[nH]c(/C=C2\C(=O)Nc3ccc(F)cc32)c1C | enzyme activity | inhibitor |  | 10 µM | inhibition | -3%
COc1cc2ncnc(Nc3ccc(Oc4ccccc4)cc3C)c2cc1OC | enzyme activity | inhibitor |  | 1 µM | inhibition | 4%
CS(=O)(=O)c1cc(C2(NC(=O)c3cncc4c3cnn4-c3ccc(F)cc3)CC2)ccn1 | cell-free assay |  | competition with immobilised ligand | 1 µM | remaining binding | 100%
COc1cc(Cl)c(C(=O)N[C@@H](CN[C@H]2CC[C@@H](N)CC2)Cc2ccc(C#N)cc2)cc1-c1ccc(CN[C@H](C)c2ccc(C)cc2)o1 | enzyme activity | inhibitor |  | 1 µM | remaining activity | 109%
Cn1nc(C(F)(F)F)cc1-c1cnc(N2CCc3cc(S(=O)(=O)Nc4c(F)cc(Cl)cc4F)cc(N4CCCC4=O)c32)nc1 | cell-free assay |  | competition with immobilised ligand | 1 µM | remaining binding | 83%
CCCS(=O)(=O)Nc1ccc(F)c(C(=O)c2c[nH]c3ncc(-c4ccc(Cl)cc4)cc23)c1F | enzyme activity | inhibitor |  | 1 µM | inhibition | < 10%
O=C1Nc2ccc(Cl)cc2C1=Cc1cc(Cl)c(O)c(Cl)c1 | cell-free assay |  |  | 0.5 µM | remaining signal | 90.5%
Cc1nccc(COC(=O)N2C[C@@H]3[C@@H](CNC(=O)c4ccc5[nH]nnc5c4)[C@@H]3C2)n1 | cell-free assay |  | competition with immobilised ligand | 1 µM | remaining binding | 79%
Oc1cccc(-c2nc(N3CCOCC3)c3oc4ncccc4c3n2)c1 | cell-free assay |  |  | 0.5 µM | remaining signal | 93.4%
CC(C)(C)c1nc2c(s1)c1nc(N)ncc1c1ccc(NS(=O)(=O)c3c(F)cccc3F)c(F)c12 | enzyme activity | inhibitor | radiometric | 1 µM | remaining activity | 100%
O=C(NC[C@@H]1[C@H]2CN(C(=O)OCc3cc(C(F)(F)F)cc(C(F)(F)F)c3)C[C@@H]12)c1ccc2[nH]nnc2c1 | cell-free assay |  | competition with immobilised ligand | 1 µM | remaining binding | 100%
CC/C(=N\NC(=O)NCc1cccc(O)c1)c1ccc(O)c(C)c1O | enzyme activity | inhibitor |  | 0.1 µM | inhibition | -1.6%
O=C(Nc1cnn(-c2csc(C(=O)NC3COC3)c2)c1)Nc1ccccc1Cl | enzyme activity | inhibitor |  | 5 µM | remaining activity | 99.4%
Cc1cc(NC(=O)c2cccc3cc(-c4cccc5[nH]nc(N)c45)ccc23)ccc1F | enzyme activity | inhibitor |  | 0.1 µM | activity vs control | 83%
